Data published in publication PMC3330681 (Scientific Reports, 2012).

Legend:
Format in all cases: cell-based
GPR35 [1] = molecular target: T1, GPR35 (Homo sapiens, UniProt Q9HC97); test: Dynamic mass redistribution; settings: for DMR signal in DMR agonism profiling (in words): doses up to 1 mM
GPR35 [2] = molecular target: T1, GPR35; test: Tango β-arrestin translocation gene reporter assay in U2OS-GPR35-bla cells; settings: for Efficacy Tango (maximal response): normalized to maximal response of zaprinast within the same plate
GPR35 [3] = molecular target: T1, GPR35; test: DMR antagonist assay: SPB05142 blocking the agonist-induced DMR in HT-29 cells; settings: for DMR of the agonist in the presence of 64 μM SPB05142: HT-29 cells
Summary of the method: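 HT-29 cells in McCoy's 5a with 10% FBS were grown overnight to confluence on resonant waveguide biosensor plates, washed into HBSS and equilibrated 1 hr at 26°C. GPR35 antagonist pretreatment lasted 1 hr, then baseline, then agonist at a fixed dose. DMR was recorded for about 1 hr and background-corrected.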

GPR35 [4] = molecular target: T1, GPR35; test: Receptor internalization assay; settings: HT-29, 1 hr; 50 μM gentisate, 2 mM L-DOPA, 50 μM DHICA, 500 μM DOPAC, 5 μM reverse T3, 200 μM T4, 50 μM 3-nitrotyrosine
Summary of the method: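 HT-29 cells (McCoy's 5a, 10% FBS, 37°C/5% CO2) were seeded on chamber slides at 10,000 cells/well for 24 hrs, then given a test compound at a fixed dose or DMSO vehicle for 1 hr at 37°C. Cells were fixed in 4% formaldehyde, permeabilized, and stained with intracellular-domain anti-GPR35 (1:500, 24 hrs) and an Alexa Fluor 594 secondary. Confocal imaging followed.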

[5] = U2OS-GPR35-bla cells, β-arrestin translocation
[6] = DMR agonism, HT-29 cells, maximal DMR amplitude within 1 hr

T1 sequence (Q9HC97 whole entry): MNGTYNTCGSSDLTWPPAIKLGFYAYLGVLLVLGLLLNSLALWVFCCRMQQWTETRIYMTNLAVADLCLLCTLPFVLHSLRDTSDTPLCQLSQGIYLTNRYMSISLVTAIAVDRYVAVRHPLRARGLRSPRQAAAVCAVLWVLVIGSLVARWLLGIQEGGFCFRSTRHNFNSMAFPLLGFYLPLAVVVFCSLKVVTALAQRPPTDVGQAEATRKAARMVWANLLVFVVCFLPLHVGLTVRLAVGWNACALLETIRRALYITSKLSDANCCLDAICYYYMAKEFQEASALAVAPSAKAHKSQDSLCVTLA

| Compound | EC50 (GPR35 [1]) | Efficacy DMR (maximal response) (GPR35 [1]; HT-29 cells) | DMR signal in DMR agonism profiling (in words) (GPR35 [1]; HT-29 cells) | EC50 Tango (GPR35 [2]; [5]) | Efficacy Tango (maximal response) (GPR35 [2]; U2OS-GPR35-bla cells) | EC50 (GPR35 [2]) | EC50 DMR (GPR35 [1]; [6]) | also measured |
| --- | --- | --- | --- | --- | --- | --- | --- | --- |
| N[C@@H](Cc1cc(I)c(O)c(I)c1)C(=O)O [3,5-Diiodo-L-tyrosine, 3,5-diiodo-L-tyrosine] | 304 ± 45 µM | 254±19 pm | clear dose-dependent DMR | Inactive |  |  |  |  |
| COC(=O)c1cnn(-c2ccc(F)cc2F)c1C=NNC(=S)NC(C)(C)C [SPB05142, methyl-5-[(tert-butylcarbamothioylhydrazinylidene)-methyl]-1-(2,4-difluorophenyl)-pyrazole-4-carboxylate, reference compound] |  |  | little or no DMR signal |  |  |  |  | Inhibition by SPB05142 of the DMR of DOPA (GPR35 [3]; HT-29, agonist at EC50 to EC80): partially inhibited; Inhibition by SPB05142 of the DMR arising from all other eleven agonists (GPR35 [3]; HT-29, each agonist at EC50 to EC80): dose-dependently inhibited; IC50 Antagonist (SPB05142 to block the DMR of the agonist) (GPR35 [3]; against homogentisate, HT-29): No inhibition; Activity in Tango β-arrestin translocation assay (in words) (GPR35 [2]; U2OS-GPR35-bla cells): inactive |
| O=C(O)c1cccnc1Nc1cccc(C(F)(F)F)c1 [Niflumic acid, reference compound] |  | 223±11 pm |  |  | 39 % Zaprinast |  |  |  |
| O=C(O)CCc1ccc(O)c(O)c1 [Dihydrocaffeic acid, 3-(3,4-dihydroxyphenyl)propionic acid] | 342 ± 41 µM | 293±12 pm | active |  | 46 % Zaprinast | 186 ± 21 µM |  | DMR of the agonist in the presence of 64 μM SPB05142 (GPR35 [3]): residual DMR signal |
| O=C(O)c1cc(=O)c2ccccc2[nH]1 [Kynurenic acid, reference compound] |  | 203±13 pm |  |  | >60 % Zaprinast | > 500 µM |  |  |
| O=C(O)c1cc2cc(O)c(O)cc2[nH]1 [DHICA, 5,6-dihydroxyindole-2-carboxylic acid] | 24.2 ± 2.7 µM | 310±11 pm | clear dose-dependent and saturable DMR |  | 75 % Zaprinast | 22.9 ± 1.6 µM |  | GPR35 internalization (GPR35 [4]): obvious internalization; Activity in Tango β-arrestin translocation assay (in words) (GPR35 [2]; U2OS-GPR35-bla cells): robust FRET signal |
| NC(Cc1ccc(O)cc1)C(=O)O (racemic) [DL-Tyrosine, DL-tyrosine] |  |  |  | Inactive |  |  | Inactive |  |
| COc1cc(CC(=O)O)ccc1O [Homovanillic acid, homovanillic acid] |  |  |  | Inactive |  |  | Inactive |  |
| O=C(O)Cc1ccc(O)c(O)c1 [DOPAC, 3,4-Dihydroxyphenylacetic acid] | > 500 µM | >200 pm | active |  | 44 % Zaprinast | 106 ± 7 µM |  | DMR of the agonist in the presence of 64 μM SPB05142 (GPR35 [3]): residual DMR signal; GPR35 internalization (GPR35 [4]): obvious internalization |
| O=C(O)Cc1ccc(O)cc1 [4-Hydroxyphenylacetate, 4-hydroxyphenylacetate] |  |  |  | Inactive |  |  | Inactive |  |
| OCC(O)c1ccc(O)c(O)c1 (stereo not drawn) [DHPG, 3,4-dihydroxyphenylglycol] | 239 ± 37 µM | 310±12 pm | active |  | 18 % Zaprinast | 563 ± 67 µM |  | DMR of the agonist in the presence of 64 μM SPB05142 (GPR35 [3]): residual DMR signal |
| NC(Cc1ccccc1)C(=O)O (racemic) [DL-Phenylalanine, DL-phenylalanine] |  |  |  | Inactive |  |  | Inactive |  |
| CCCOc1ccccc1-c1nc2nn[nH]c2c(=O)[nH]1 [Zaprinast, reference compound] |  | 250±17 pm |  |  | 100 % Zaprinast |  |  |  |
| C[C@](N)(Cc1ccc(O)c(O)c1)C(=O)O [α-methyl-L-DOPA, reference compound] |  |  |  | Inactive |  |  | Inactive |  |
| N[C@@H](Cc1ccc(O)c([N+](=O)[O-])c1)C(=O)O [3-Nitro-L-tyrosine, 3-nitro-L-tyrosine] | 142 ± 27 µM | 330±13 pm | robust DMR signal |  | >20 % Zaprinast | > 500 µM |  | Activity in Tango β-arrestin translocation assay (in words) (GPR35 [2]; U2OS-GPR35-bla cells): able to result in β-arrestin translocation |
| COc1cc(CCN)ccc1O [3-Methoxytyramine, 3-methoxytyramine] |  |  |  | Inactive |  |  | Inactive |  |
| N[C@@H](Cc1ccc(Oc2cc(I)c(O)c(I)c2)c(I)c1)C(=O)O [Reverse T3, 3,3′,5′-triiodothyronine] | 5.89 ± 0.39 µM | 276±12 pm | clear dose-dependent DMR |  | 108 % Zaprinast | 108 ± 9 µM |  | GPR35 internalization (GPR35 [4]): obvious internalization; Activity in Tango β-arrestin translocation assay (in words) (GPR35 [2]; U2OS-GPR35-bla cells): full agonist |
| N[C@@H](Cc1cc(I)c(Oc2cc(I)c(O)c(I)c2)c(I)c1)C(=O)O [L-Thyroxine (T4), L-thyroxine, reference compound] | > 500 µM | >100 pm |  |  | >20 % Zaprinast | > 500 µM |  |  |
| O=C([O-])c1cc(=O)c2c(OCC(O)COc3cccc4oc(C(=O)[O-])cc(=O)c34)cccc2o1.[Na+].[Na+] [Cromolyn disodium, reference compound] |  | 252±16 pm |  |  | 97 % Zaprinast |  |  | EC50 (GPR35 [1]; read-out: EC50 DMR, DMR agonism, HT-29 cells, maximal DMR amplitude within 1 hr): 0.52 ± 0.04 µM; EC50 (GPR35 [2]; read-out: EC50 Tango, U2OS-GPR35-bla cells, β-arrestin translocation): 9.67 ± 0.71 µM |
| N[C@@H](Cc1ccccc1)C(=O)O [L-Phenylalanine, L-phenylalanine] |  |  |  | Inactive |  |  | Inactive |  |
| O=C([O-])/C=C/C(=O)[O-].[Na+].[Na+] [Sodium fumarate, sodium fumarate] |  |  |  | Inactive |  |  | Inactive |  |
| N[C@@H](Cc1ccc(O)cc1)C(=O)O [L-Tyrosine, L-tyrosine] |  |  |  | Inactive |  |  | Inactive |  |
| N[C@@H](Cc1ccc(O)c(I)c1)C(=O)O [3-Iodo-L-tyrosine, 3-iodo-L-tyrosine] | > 500 µM | >50 pm |  | Inactive |  |  |  | DMR signal at 1 mM (in words) (GPR35 [1]; HT-29 cells, 1 mM): small but detectable DMR |
| N[C@@H](Cc1ccc(O)c(O)c1)C(=O)O [L-DOPA, 3,4-dihydroxy-L-phenylalanine, reference compound] | > 500 µM | Off-target | did not reach a saturated level up to 1 mM | Inactive |  |  |  | GPR35 internalization (GPR35 [4]): obvious internalization |
| CCOC(=O)Cc1ccc(O)c(OC)c1 [Ethyl homovanillate, ethyl homovanillate] |  |  |  |  |  |  | Inactive |  |
| O=C(/C=C/c1ccc(O)c(O)c1)O[C@H](Cc1ccc(O)c(O)c1)C(=O)O [Rosmarinate, rosmarinate] | 29.4 ± 2.7 µM | 320±11 pm | active |  | 63 % Zaprinast | 169 ± 17 µM |  |  |
